As a reminder, the IC50 is the concentration at which inhibition is half-maximal.

The structures appear in SMILES notation. The source made the active and inactive calls. The rule behind the calls is not given here. Where only a bound is given, the exact number is not on record here.

Xanthine dehydrogenase/oxidase, sequence (P47989 whole entry): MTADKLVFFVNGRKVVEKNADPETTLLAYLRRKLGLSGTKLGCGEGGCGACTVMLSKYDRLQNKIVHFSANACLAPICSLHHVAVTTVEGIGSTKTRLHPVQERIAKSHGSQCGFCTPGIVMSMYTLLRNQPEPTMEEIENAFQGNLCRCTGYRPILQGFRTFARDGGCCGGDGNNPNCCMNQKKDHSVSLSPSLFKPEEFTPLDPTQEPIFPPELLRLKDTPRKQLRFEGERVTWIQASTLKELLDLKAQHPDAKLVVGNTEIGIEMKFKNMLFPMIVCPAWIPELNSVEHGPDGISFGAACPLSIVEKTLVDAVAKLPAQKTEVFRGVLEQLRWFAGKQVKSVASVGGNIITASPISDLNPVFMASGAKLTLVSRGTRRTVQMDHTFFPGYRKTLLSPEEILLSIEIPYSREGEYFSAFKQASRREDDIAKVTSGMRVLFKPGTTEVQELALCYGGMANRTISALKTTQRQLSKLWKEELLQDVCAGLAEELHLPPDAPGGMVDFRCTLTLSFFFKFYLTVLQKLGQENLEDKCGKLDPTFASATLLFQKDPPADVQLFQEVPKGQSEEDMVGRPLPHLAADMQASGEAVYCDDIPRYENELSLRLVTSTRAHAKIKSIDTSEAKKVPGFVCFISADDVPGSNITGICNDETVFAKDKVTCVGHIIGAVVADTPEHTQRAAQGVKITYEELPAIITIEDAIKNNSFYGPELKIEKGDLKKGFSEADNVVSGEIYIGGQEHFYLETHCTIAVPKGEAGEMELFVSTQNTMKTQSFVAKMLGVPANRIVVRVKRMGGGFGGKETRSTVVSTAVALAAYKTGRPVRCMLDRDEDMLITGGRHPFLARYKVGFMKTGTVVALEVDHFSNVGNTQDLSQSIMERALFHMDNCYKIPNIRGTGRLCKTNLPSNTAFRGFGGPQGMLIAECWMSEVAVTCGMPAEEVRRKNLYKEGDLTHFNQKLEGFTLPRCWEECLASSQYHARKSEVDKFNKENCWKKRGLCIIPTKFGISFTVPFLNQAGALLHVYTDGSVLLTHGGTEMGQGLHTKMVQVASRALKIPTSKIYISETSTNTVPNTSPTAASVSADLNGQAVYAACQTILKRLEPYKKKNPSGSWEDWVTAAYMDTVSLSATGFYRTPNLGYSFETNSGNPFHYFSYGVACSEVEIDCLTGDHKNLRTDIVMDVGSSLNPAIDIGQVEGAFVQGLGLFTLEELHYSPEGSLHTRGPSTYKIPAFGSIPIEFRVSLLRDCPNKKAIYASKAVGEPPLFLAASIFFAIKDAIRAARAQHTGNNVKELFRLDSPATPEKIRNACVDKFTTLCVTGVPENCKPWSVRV

The test system of one series is Neutrophil. The series is described as follows: Inhibition of PMA-stimulated super oxide anion generation in Sprague-Dawley rat neutrophils. It counts as functional, cell-based. The method in brief: (§1)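 Peripheral blood neutrophils were isolated from Sprague-Dawley rats. Stimulus was fMLP (0.3 µM) with cytochalasin B (5 µg/mL) for 30 min, or PMA (3 nM). Superoxide was measured as SOD-inhibitable cytochrome c reduction. DPI was the reference inhibitor. IC50 was taken from concentration–response curves; means ± SD, n = 3–6.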
`C=C(C)[C@@H]1CC[C@]2(C)[C@H](C(=O)C=C3[C@@H]4C[C@@](C)(C(=O)OCc5ccccc5)CC[C@]4(C)CC[C@]32C)[C@@]1(C)CCC(=O)OC`: the IC50 was determined as 17 µM and the inhibition result was “Dose-dependent effect”.
Taken in the same sequence, the figures for `c1ccc2c(c1)[I+]c1ccccc1-2` [DIPHENYLENEIODONIUM CHLORIDE] were 1.8 µM and “Dose-dependent effect”.
`COC(=O)[C@@]1(C)CC[C@]2(C)CC[C@]3(C)C(=CC(=O)[C@@H]4[C@@]5(C)CCC(=O)OC(C)(C)[C@@H]5CC[C@]43C)[C@@H]2C1`: the IC50 was determined as 12.9 µM and the inhibition result is “Dose-dependent effect”.
Turning to `C=C(C)[C@@H]1CC[C@]2(C)[C@H](C(=O)C=C3[C@@H]4C[C@@](C)(C(=O)NC(C)C)CC[C@]4(C)CC[C@]32C)[C@@]1(C)CCC(=O)OC`, the IC50 is 15.6 µM and the inhibition result was “Dose-dependent effect”.

In a further series the target is Xanthine dehydrogenase/oxidase (Homo sapiens, UniProt P47989). The series is described as follows: Inhibition of xanthine oxidase. The method in brief:
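Xanthine oxidase activity measured at 25 °C with xanthine as substrate, in 70 mM phosphate buffer (pH 7.5), following a modified published protocol. Compounds were taken from 30 mM DMSO stocks diluted in DMSO, with final DMSO below 0.5% (v/v).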
`CC1(C)C(=O)CC[C@]2(C)[C@H]3C(=O)C=C4[C@@H]5C[C@@](C)(C(=O)O)CC[C@]5(C)CC[C@@]4(C)[C@]3(C)CC[C@@H]12`: the “inhibition (INH)” value is on record as “Not Active”.
Take `Oc1ncnc2[nH]ncc12` [ALLOPURINOL]: the “inhibition (INH)” value is “Not Active”.

A further series concerns Neutrophil. The series is described as follows: Inhibition of fMLP/cytochalasin B-stimulated super oxide anion generation in Sprague-Dawley rat neutrophils. It counts as functional, cell-based. The method in brief: as §1
Consider `CC1(C)C(=O)CC[C@]2(C)[C@H]3C(=O)C=C4[C@@H]5C[C@@](C)(C(=O)O)CC[C@]5(C)CC[C@@]4(C)[C@]3(C)CC[C@@H]12`, for which the IC50 turned out to be 10.3 µM and the inhibition entry was “Dose-dependent effect”.
As for `c1ccc2c(c1)[I+]c1ccccc1-2` [DIPHENYLENEIODONIUM CHLORIDE], 2.7 µM corresponded to half-maximal inhibition (IC50) and the inhibition entry is “Dose-dependent effect”.
Take `C=C(C)[C@@H]1CC[C@]2(C)[C@H](C(=O)C=C3[C@@H]4C[C@@](C)(C(=O)NC(C)C)CC[C@]4(C)CC[C@]32C)[C@@]1(C)CCC(=O)O`: the IC50 worked out at 9.8 µM and the inhibition entry is “Dose-dependent effect”.
Turning to `C=C(C)[C@@H]1CC[C@]2(C)[C@H](C(=O)C=C3[C@@H]4C[C@@](C)(C(=O)O)CC[C@]4(C)CC[C@]32C)[C@@]1(C)CCC(=O)O`, inhibition was half-maximal at 7 µM (IC50) and the inhibition entry was “Dose-dependent effect”.

The test system of the next series is Nucleic Acid. The experiment in a line: Inhibition of superoxide anion induced DNA damage of Escherichia coli pBR322 at 300 uM by gel electrophoresis. The format is functional. The method in brief: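 Supercoiled pBR322 plasmid DNA (1 µg/µL) was exposed to xanthine (2 mM)/xanthine oxidase (0.7 U/mL) in 10 mM phosphate buffer, pH 7.4, with compound for 20 min at 37 °C. SOD and quercetin served as comparators. Mixtures were electrophoresed on 1.0% agarose with ethidium bromide (0.05 µg/mL) in TAE, 100 V, 30 min.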
With `C=C(C)[C@@H]1CC[C@]2(C)[C@H](C(=O)C=C3[C@@H]4C[C@@](C)(C(=O)OCc5ccccc5)CC[C@]4(C)CC[C@]32C)[C@@]1(C)CCC(=O)OC`, the inhibition result was “Active”.
The same measure, in the same setting: then `CC1(C)C(=O)CC[C@]2(C)[C@H]3C(=O)C=C4[C@@H]5C[C@@](C)(C(=O)O)CC[C@]5(C)CC[C@@]4(C)[C@]3(C)CC[C@@H]12`, with “Active”; and `COC(=O)[C@@]1(C)CC[C@]2(C)CC[C@]3(C)C(=CC(=O)[C@@H]4[C@@]5(C)CCC(=O)OC(C)(C)[C@@H]5CC[C@]43C)[C@@H]2C1`, with “Active”; and `C=C(C)[C@@H]1CC[C@]2(C)[C@H](C(=O)C=C3[C@@H]4C[C@@](C)(C(=O)NC(C)C)CC[C@]4(C)CC[C@]32C)[C@@]1(C)CCC(=O)OC`, with “Active”.
Turning to `C=C(C)[C@@H]1CC[C@]2(C)[C@H](C(=O)C=C3[C@@H]4C[C@@](C)(C(=O)NC(C)C)CC[C@]4(C)CC[C@]32C)[C@@]1(C)CCC(=O)O`, the inhibition result is “Active”.
Regarding `C=C(C)[C@@H]1CC[C@]2(C)[C@H](C(=O)C=C3[C@@H]4C[C@@](C)(C(=O)O)CC[C@]4(C)CC[C@]32C)[C@@]1(C)CCC(=O)O`, the inhibition result is “Active”.

In another series the test system is RAW264.7. The experiment in a line: Inhibition of LPS-induced iNOS protein expression in mouse RAW264.7 cells at 10 uM pretreated 1 hr before LPS challenge by Western blot. The format is functional, cell-based. The method, boiled down: (§2)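 RAW 264.7 cells were pretreated 1 h with compound at 3 or 10 µM, then given LPS at 50 ng/mL for 24 h. Cells were washed with PBS, lysed in Laemmli SDS buffer and run on 10% SDS–PAGE, then transferred to PVDF and blocked in 5% milk/TBST. Blots were probed with monoclonal anti-iNOS (1:1000, 1 h) and HRP anti-mouse IgG (1:10,000), with ECL detection.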
(In general: A western blot detects proteins with antibodies after separation by electrophoresis.)
Take `C=C(C)[C@@H]1CC[C@]2(C)[C@H](C(=O)C=C3[C@@H]4C[C@@](C)(C(=O)NC(C)C)CC[C@]4(C)CC[C@]32C)[C@@]1(C)CCC(=O)OC`: the inhibition result is “Active”.

Another series concerns Radical scavenging activity. The series is described as follows: Antioxidant activity assessed as DPPH radical scavenging activity. The format is functional. (Loss of DPPH colour is used to gauge radical scavenging.)
Take `C=C(C)[C@@H]1CC[C@]2(C)[C@H](C(=O)C=C3[C@@H]4C[C@@](C)(C(=O)OCc5ccccc5)CC[C@]4(C)CC[C@]32C)[C@@]1(C)CCC(=O)OC`: the inhibition result is “inactive”.
Take `CC1(C)C(=O)CC[C@]2(C)[C@H]3C(=O)C=C4[C@@H]5C[C@@](C)(C(=O)O)CC[C@]5(C)CC[C@@]4(C)[C@]3(C)CC[C@@H]12`: the inhibition result was “inactive”.
As to `Oc1ncnc2[nH]ncc12` [ALLOPURINOL], the inhibition entry was “inactive”.
On the same count and under the same terms, then `COC(=O)[C@@]1(C)CC[C@]2(C)CC[C@]3(C)C(=CC(=O)[C@@H]4[C@@]5(C)CCC(=O)OC(C)(C)[C@@H]5CC[C@]43C)[C@@H]2C1`, with “inactive”; and `C=C(C)[C@@H]1CC[C@]2(C)[C@H](C(=O)C=C3[C@@H]4C[C@@](C)(C(=O)NC(C)C)CC[C@]4(C)CC[C@]32C)[C@@]1(C)CCC(=O)OC`, with “inactive”.
Consider `C=C(C)[C@@H]1CC[C@]2(C)[C@H](C(=O)C=C3[C@@H]4C[C@@](C)(C(=O)NC(C)C)CC[C@]4(C)CC[C@]32C)[C@@]1(C)CCC(=O)O`, for which the inhibition result was “inactive”.
The same measure, in the same setting: then `C=C(C)[C@@H]1CC[C@]2(C)[C@H](C(=O)C=C3[C@@H]4C[C@@](C)(C(=O)O)CC[C@]4(C)CC[C@]32C)[C@@]1(C)CCC(=O)O`, with “inactive”.

The subject of the next series is RAW264.7. The experiment in a line: Inhibition of LPS-induced nitric oxide generation in mouse RAW264.7 cells pretreated 1 hr before LPS challenge by Griess method. The format is functional, cell-based. The method, boiled down: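 Plated RAW 264.7 cells were preincubated with compound for 1 h at 37 °C, then stimulated with LPS at 1 µg/mL for 24 h. Nitrite accumulated in the medium was measured by the Griess reaction. Results are % inhibition at a single concentration or IC50 from concentration curves. Data are means ± SD, n = 3–6. Final DMSO <0.5%.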
Background: Nitrite, measured by Griess reagent, commonly stands in for NO production.
Consider `C=C(C)[C@@H]1CC[C@]2(C)[C@H](C(=O)C=C3[C@@H]4C[C@@](C)(C(=O)OCc5ccccc5)CC[C@]4(C)CC[C@]32C)[C@@]1(C)CCC(=O)OC`, for which the IC50 is greater than 30 µM.
Regarding `C=C(C)[C@@H]1CC[C@]2(C)[C@H](C(=O)C=C3[C@@H]4C[C@@](C)(C(=O)OC(C)C)CC[C@]4(C)CC[C@]32C)[C@@]1(C)CCC(=O)OC`, the IC50 is greater than 30 µM.
`CC1(C)C(=O)CC[C@]2(C)[C@H]3C(=O)C=C4[C@@H]5C[C@@](C)(C(=O)O)CC[C@]5(C)CC[C@@]4(C)[C@]3(C)CC[C@@H]12`: the IC50 was greater than 30 µM.
Take `CC(=N)NCc1cccc(CN)c1` [1400W]: the IC50 is 1.5 µM.
As to `C=C(C)[C@@H]1CC[C@]2(C)[C@H](C(=O)C=C3[C@@H]4C[C@@](C)(C(=O)NC(C)C)CC[C@]4(C)CC[C@]32C)[C@@]1(C)CCC(=O)OC`, the IC50 came to 13.1 µM.
Same read-out and setting: under `C=C(C)[C@@H]1CC[C@]2(C)[C@H](C(=O)C=C3[C@@H]4C[C@@](C)(C(=O)OC)CC[C@]4(C)CC[C@]32C)[C@@]1(C)CCC(=O)OC` stands greater than 30 µM.

The next series relates to RAW264.7. The experiment in a line: Inhibition of LPS-induced TNFalpha release in mouse RAW264.7 cells pretreated 1 hr before LPS challenge by enzyme immunoassay. The format is functional, cell-based. The method in brief: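 RAW 264.7 murine macrophages were incubated with compound (diluted from DMSO stock; final DMSO <0.5% v/v), then stimulated with LPS. Secreted TNF-α in culture supernatant was quantified by EIA kit. Data are means ± SD, n = 3–6. IC50 was taken from concentration–response curves.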
On to `CC1(C)[C@@H](O)CC[C@]2(C)[C@H]3C(=O)C=C4[C@@H]5C[C@@](C)(C(=O)O)CC[C@]5(C)CC[C@@]4(C)[C@]3(C)CC[C@@H]12` [ENOXOLONE], for which the IC50 amounted to 1.3 µM and the inhibition result is “Dose-dependent effect”.
For `C=C(C)[C@@H]1CC[C@]2(C)[C@H](C(=O)C=C3[C@@H]4C[C@@](C)(C(=O)Nc5ccccc5)CC[C@]4(C)CC[C@]32C)[C@@]1(C)CCC(=O)O`, the IC50 stood at 27.7 µM and the inhibition entry is “Dose-dependent effect”.
On to `C=C(C)[C@@H]1CC[C@]2(C)[C@H](C(=O)C=C3[C@@H]4C[C@@](C)(C(=O)OCc5ccccc5)CC[C@]4(C)CC[C@]32C)[C@@]1(C)CCC(=O)OC`, for which the IC50 came out at 13.7 µM and the inhibition result was “Dose-dependent effect”.
On to `C=C(C)[C@@H]1CC[C@]2(C)[C@H](C(=O)C=C3[C@@H]4C[C@@](C)(C(=O)Nc5ccccc5)CC[C@]4(C)CC[C@]32C)[C@@]1(C)CCC(=O)OC`, for which the IC50 came out at 15.5 µM and the inhibition result is “Dose-dependent effect”.
Take `C=C(C)[C@@H]1CC[C@]2(C)[C@H](C(=O)C=C3[C@@H]4C[C@@](C)(C(=O)OCc5ccccc5)CC[C@]4(C)CC[C@]32C)[C@@]1(C)CCC(=O)O`: the IC50 stood at 2.3 µM and the inhibition entry is “Dose-dependent effect”.
For `O=c1c(-c2ccc(O)cc2)coc2cc(O)cc(O)c12` [GENISTEIN] the same measures were 26.5 µM and “Dose-dependent effect”.
In the case of `C=C(C)[C@@H]1CC[C@]2(C)[C@H](C(=O)C=C3[C@@H]4C[C@@](C)(C(=O)OC)CC[C@]4(C)CC[C@]32C)[C@@]1(C)CCC(=O)O`, the IC50 was determined as 26.1 µM and the inhibition entry is “Dose-dependent effect”.

A further series has as its system RAW264.7. The series is described as follows: Inhibition of LPS-induced iNOS protein expression in mouse RAW264.7 cells at 3 uM pretreated 1 hr before LPS challenge by Western blot. It counts as functional, cell-based. The method in brief:
as §2
In the case of `C=C(C)[C@@H]1CC[C@]2(C)[C@H](C(=O)C=C3[C@@H]4C[C@@](C)(C(=O)NC(C)C)CC[C@]4(C)CC[C@]32C)[C@@]1(C)CCC(=O)OC`, the inhibition entry is “Active”.

The values above are taken from ChEMBL document CHEMBL1153374, “Synthesis, anti-inflammatory, and antioxidant activities of 18beta-glycyrrhetinic acid derivatives as chemical mediators and xanthine oxidase inhibitors” (Bioorg Med Chem, 2009).
